Experimental data as given in ChEMBL document CHEMBL3745683, “Regulatory effect of hydroquinone-tetraethylene glycol conjugates on zebrafish pigmentation” (Bioorg Med Chem Lett, 2016).
The source made the active and inactive calls.

Experiments:
[1] = Photostability of compound after 18 hrs under UV irradition condition; type: physicochemical
Outline: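 Compound at 0.1 mM in 1X PBS, pH 7.4, was exposed to UV at ambient conditions for 18 h. UV spectra were compared before and after exposure; the HQ absorption band is at 289 nm.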

[2] = Cytotoxicity against human HF16 cells assessed as decrease in cell viability at 200 uM after 24 hrs by MTT assay; type: cell-based
Outline: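 HF-16 human fetal foreskin fibroblasts exposed to compound at 200 μM, with 0.1% DMSO as vehicle control, for 24 hr. Viability was read by MTT assay. Data are means ± SEM, compared against the vehicle control.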

Danio rerio [3] = organism: Danio rerio; test: Depigmentation effect on zebrafish assessed as eye color change from black to gray incubated for 63 hrs post fertilization by microscopic analysis; type: functional, organism-based
Outline: (§1)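 Synchronized zebrafish embryos were kept in embryo medium containing compound at 50, 100 or 200 μM, added from DMSO to a final 0.1%. Mock control was 0.1% DMSO; positive control was HQ at 100 μM. Larval pigment spots were selected manually from dorsal-view microscope images, excluding eyes and yolk. Image analysis gave binary threshold, histogram and black-spot size; eye colour was scored visually. Data are means ± SEM versus mock.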

[4] = Drug degradation of compound assessed as Cu2+-mediated oxidation; type: physicochemical
Outline: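 Compound at 0.1 mM in 1X PBS, pH 7.4, was treated with 20 μM Cu2+. UV absorption spectra were recorded over a time course.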

Danio rerio [5] = organism: Danio rerio; test: Depigmentation effect on zebrafish assessed as increase in histogram of black spots incubated for 63 hrs post fertilization by microscopic analysis; type: functional, organism-based; outline: as §1
Danio rerio [6] = organism: Danio rerio; test: Depigmentation effect on zebrafish assessed as increase in binary threshold incubated for 63 hrs post fertilization by microscopic analysis; type: functional, organism-based; outline: as §1
[7] = Drug degradation assessed as hydrolysis in 1M NaOH […] by HPLC analysis; type: physicochemical; details: buffer
Danio rerio [8] = organism: Danio rerio; test: Depigmentation effect on zebrafish assessed as decrease in size of black spots incubated for 63 hrs post fertilization by microscopic analysis; type: functional, organism-based; outline: as §1
[9] = 1-Octanol-water partition coefficient, log P of the compound by UV spectrophotometry-based shake flask method; type: physicochemical
Danio rerio [10] = organism: Danio rerio; test: Inhibition of pigmentation in zebrafish assessed as increase in histogram of black spots pre-treated with 0.2 mM compound at 9 hrs post fertilization followed by compound exposure for 37 hrs by microscopic analysis; type: functional, organism-based
Danio rerio [11] = organism: Danio rerio; test: Inhibition of pigmentation in zebrafish assessed as decrease in size of black spots pre-treated with 0.2 mM compound at 9 hrs post fertilization followed by compound exposure for 37 hrs by microscopic analysis; type: functional, organism-based
Danio rerio [12] = organism: Danio rerio; test: Inhibition of pigmentation in zebrafish assessed as decrease in size of black spots pre-treated with 0.2 mM compound at 9 hrs post fertilization followed by mock treatment for 37 hrs by microscopic analysis; type: functional, organism-based
Danio rerio [13] = organism: Danio rerio; test: Inhibition of pigmentation in zebrafish assessed as increase in histogram of black spots pre-treated with 0.2 mM compound at 9 hrs post fertilization followed by mock treatment for 37 hrs by microscopic analysis; type: functional, organism-based
[14] = Drug degradation assessed as hydrolysis at pH 3 to 9 by HPLC analysis; type: physicochemical; details: buffer
Danio rerio [15] = organism: Danio rerio; test: Inhibition of alpha-MSH-induced pigmentation in zebrafish assessed as decrease in size of black spots pre-treated with 0.2 mM compound at 9 hrs post fertilization followed by compound exposure for 37 hrs by microscopic analysis; type: functional, organism-based
Danio rerio [16] = organism: Danio rerio; test: Inhibition pigmentation in zebrafish assessed as increase in binary threshold pre-treated with 0.2 mM compound at 9 hrs post fertilization followed by compound exposure for 37 hrs by microscopic analysis; type: functional, organism-based
Danio rerio [17] = organism: Danio rerio; test: Inhibition pigmentation in zebrafish assessed as increase in binary threshold pre-treated with 0.2 mM compound at 9 hrs post fertilization followed by mock treatment for 37 hrs by microscopic analysis; type: functional, organism-based
Danio rerio [18] = organism: Danio rerio; test: Inhibition of alpha-MSH-induced pigmentation in zebrafish assessed as increase in histogram of black spots pre-treated with 0.2 mM compound at 9 hrs post fertilization followed by compound exposure for 37 hrs by microscopic analysis; type: functional, organism-based
Danio rerio [19] = organism: Danio rerio; test: Inhibition of alpha-MSH-induced pigmentation in zebrafish assessed as increase in binary threshold pre-treated with 0.2 mM compound at 9 hrs post fertilization followed by compound exposure for 37 hrs by microscopic analysis; type: functional, organism-based

| SMILES | Stability [1] | Activity [2] | Activity (Danio rerio [3]) | Stability [4] | Activity (Danio rerio [5]) | Activity (Danio rerio [6]) | Stability [7] | Activity (Danio rerio [8]) | logP [9] | inhibition (Danio rerio [10]) | inhibition (Danio rerio [11]) | inhibition (Danio rerio [12]) | inhibition (Danio rerio [13]) | Stability [14] | inhibition (Danio rerio [15]) | inhibition (Danio rerio [16]) | inhibition (Danio rerio [17]) | inhibition (Danio rerio [18]) | inhibition (Danio rerio [19]) | Drug degradation ([4]; TDE = time-dependent effect) |
| --- | --- | --- | --- | --- | --- | --- | --- | --- | --- | --- | --- | --- | --- | --- | --- | --- | --- | --- | --- | --- |
| COCCOCCOCCOCC(=O)Oc1ccc(O)cc1 | Stable | Toxic | Dose-dependent effect | Stable | Dose-dependent effect | Dose-dependent effect | Unstable | Dose-dependent effect | -0.036 |  |  |  |  |  |  |  |  |  |  |  |
| COCCOCCOCCOCCOc1ccc(O)cc1 | Stable | Non-toxic | Dose-dependent effect | Stable | Dose-dependent effect | Dose-dependent effect |  | Dose-dependent effect | -0.026 | Active | Active | inactive | inactive | Stable | Active | Active | inactive | Active | Active |  |
| Oc1ccc(O)cc1 [HYDROQUINONE] | Unstable | Toxic |  |  |  |  |  |  | 0.25 |  |  |  |  |  |  |  |  |  |  | tde |
